High-throughput results: PubChem BioAssay, several laboratories
Calb biofilm kill: kills Candida albicans biofilms | inhibition, % at 6 µM | actives 0.14% (n = 85,000) | AID 834 | C. albicans biofilm + clotrimazole, Alamar Blue;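 active means inhibition above 20%; inactive means inhibition below 20%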;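 further: preformed 24 hr biofilms exposed to compound for 48 hr; 0% = biofilm without compound and 100% = blank killed by clotrimazole plus chlorhexidine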
SF-1 act: SF-1 (human) activation | activation, % at 10 µM | Q13285 | CHO-K1 Gal4-SF-1 LBD luciferase reporter; % increase over DMSO SF-1-specific signal | AID 522 | actives 1.9% (n = 65,000);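 active means activation above the mean activation of all tested compounds plus 3 SD, cut at about 50% in these data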
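Assay system: CHO-K1 cells co-transfected with Gal4 DBD–human SF-1 LBD, 5xGal4 luciferase reporter; doses: 10 µM only; incubation: 20 h compound exposure at 37 °C after 1 h cell settling; signal: luciferase light emission; evaluation: percent activation versus DMSO; repeats: one test per compound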
RORa activator: activates the human nuclear receptor RORA | P35398 | CHO-K1 Gal4-RORA LBD luciferase reporter, luminescence; percent increase over mock-subtracted basal signal | activation, % at 10 µM | actives 1.5% (n = 65,000) | AID 560;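 active means activation above the mean of all tested compounds plus 3 SD, cut at about 49% in these data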;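 further: 0% = DMSO-treated RORA cells and 100% = added signal equal to DMSO minus mock-transfected cells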
Target sequence (P35398 whole entry, looked up, the tested form may be a part): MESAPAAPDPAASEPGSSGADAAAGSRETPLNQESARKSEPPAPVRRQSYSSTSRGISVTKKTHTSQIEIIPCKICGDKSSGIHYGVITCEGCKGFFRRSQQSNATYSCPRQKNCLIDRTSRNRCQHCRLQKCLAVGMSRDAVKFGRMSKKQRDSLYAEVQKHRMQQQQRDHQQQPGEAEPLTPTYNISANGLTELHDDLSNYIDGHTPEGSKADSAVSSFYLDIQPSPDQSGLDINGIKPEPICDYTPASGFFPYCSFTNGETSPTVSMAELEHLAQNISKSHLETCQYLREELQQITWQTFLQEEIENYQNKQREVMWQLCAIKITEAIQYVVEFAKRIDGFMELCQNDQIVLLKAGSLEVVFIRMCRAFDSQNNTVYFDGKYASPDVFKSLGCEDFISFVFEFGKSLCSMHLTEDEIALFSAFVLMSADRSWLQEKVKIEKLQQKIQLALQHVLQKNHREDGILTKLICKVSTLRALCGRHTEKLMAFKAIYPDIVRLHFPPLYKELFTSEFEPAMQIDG
JNK3 blocker: inhibitors of human JNK3 kinase; P53779; purified JNK3 kinase activity, HTS; inhibition, % at 8 µM; actives 0.61% (n = 60,000); in the data active means inhibition above about 17%;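 further: 0% = DMSO and 100% = reference inhibitor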
An asterisk follows results filed as active; nt = not tested or not shown. Most compounds without a hit are left out; they make up all but 2.3% or so of the library.

SMILES | Calb biofilm kill | SF-1 act | RORa activator | JNK3 blocker
O=C(CC1CCCC1)Nc1ccc2c(c1)CCC2 | 3 | nt | nt | nt
CSc1ccc(-c2nnn(Cc3ccc(Br)cc3)n2)cc1 | 7 | nt | nt | nt
O=C(Nc1nc2c(s1)CCCC2)C1COc2ccccc2O1 (stereo not given) | 10 | -27 | -43 | -1
COc1ccc(NC(=O)c2cc(C3CC3)on2)c(OC)c1 | 4 | 56* | 18 | 4
CCCSc1nnc(-c2ccccc2N)c(=O)[nH]1 | 5 | 45 | 43 | 4
CCOC(=O)c1[nH]c(C)c(C(=O)Nc2ccc3c(c2)OCCO3)c1C | 0 | 1 | 39 | 6
CC1=C(C#N)C(Nc2ccc(C)cn2)(C(F)(F)F)C(=O)N1 (stereo not given) | 2 | nt | nt | nt
Brc1ccc(-c2nc(-c3ccccc3)no2)o1 | 10 | 63* | 68* | 1
Cc1sc2c(c1C)c(=O)nc1scc(C)n12 | -2 | nt | nt | nt
Nc1cc(N)nc(SCc2ccccc2)n1 | 1 | 54* | 21 | -5
CC(=O)c1sc(NC(=O)c2ccc(Cn3cc(Br)cn3)o2)nc1C | 5 | -10 | -9 | -2
CC(=O)Nc1cnc(NC(=O)c2cccc(F)c2)cc1C | 8 | 76* | 22 | nt
O=C(O)Cc1ccc(C(=O)c2ccccc2F)s1 | -6 | nt | nt | nt
CCOC(=O)N1CCN(C(=O)c2ccc(NC(=O)c3ccc(C)cc3)cc2)CC1 | 0 | 28 | -4 | -1
CCOC(=O)c1[nH]c(C)c(C(=O)Nc2ccc(Cl)cc2)c1C | 4 | 24 | 6 | 9
CCOc1nnnc2c1sc1nc(N3CCOCC3)c3c(c12)CCCC3 | -7 | nt | nt | nt
Cn1ncc2c(Nc3ccc(-c4ccccc4)cc3)ncnc21 | nt | 60* | 43 | -5
CCOC(=O)c1c(C(=O)OCC)c(C)n(N2C(=O)CSC2=S)c1C | nt | -2 | -4 | 2
CCOC(=O)N1CCN(C(=O)CSc2nc3c(cnn3-c3ccc(Cl)cc3)c(=O)[nH]2)CC1 | 20* | 9 | 10 | -1
COc1ccc(NC2C=CS(=O)(=O)C2)c(OC)c1 (stereo not given) | 24* | -8 | 1 | -8
Cn1c(CN2CCCC2)nc2cc(NC(=O)c3ccco3)ccc21 | 2 | 50* | 48 | 0
Cc1ccc2cc3cc(C(=O)N4CCCCC4C)oc3nc2c1 (stereo not given) | 0 | 65* | 27 | -1
COc1cc(NC(=O)CC(C)C)ccc1NC(=O)c1ccco1 | nt | 44 | 80* | -6
COc1ccc(-c2csc(N3CCOCC3)n2)cc1OC | -4 | 10 | 61* | -5
CN1C(=O)CC(n2c(CO)nc3ccccc32)C1=O (stereo not given) | 3 | 18 | -1 | 0
SMILES | Calb biofilm kill | SF-1 act | RORa activator | JNK3 blocker
COC(=O)C1C(=O)c2c([nH]c(C(=O)OC3CCCCC3)c2C)CC1C (stereo not given) | 13 | 21 | 77* | 2
O=C(Nc1cccnc1)c1ccc(COc2ccccc2Br)o1 | 4 | 2 | 16 | 21*
O=C(CSc1nccn1Cc1ccccc1)NCc1ccccc1 | 3 | nt | nt | nt
CCSc1nnc(-c2ccc(OC)cc2)o1 | nt | 24 | 90* | 2
CSc1nnc(-c2sc3cc(C(F)(F)F)cnc3c2-c2cccnc2)n1C | 54* | nt | nt | nt
CCOc1ccc(N(CC(=O)Nc2ccc(OC)cc2)S(C)(=O)=O)cc1 | 5 | 36 | 61* | -8
Cc1ccc(C23CC4CC(CC(C(=O)N5CCOCC5)(C4)C2)C3)cc1 | -2 | nt | nt | nt
CCc1ccc(NC(=O)CCNS(=O)(=O)c2cccc3nsnc23)cc1 | 8 | nt | nt | nt
Cc1c(C(=O)NCc2cccnc2)sc2nc(-c3ccc(F)cc3)cn12 | 3 | -1 | 44 | 2
Cc1c(C(=O)NCc2cccnc2)sc2nc(-c3ccccc3)cn12 | 9 | 33 | 54* | 0
COc1ccc(OC)c(C(=O)c2coc3ccc(O)cc23)c1 | 6 | 17 | 18 | 18*
Cc1ccc2nc(NC(=O)c3ccc(Cn4cc(Cl)cn4)o3)sc2c1 | 2 | 13 | 55* | 4
O=c1nc(-c2ccccc2)c2ccccc2[nH]1 | 8 | 19 | 13 | -1
CCCCc1noc2c1/C(=N\O)CC(c1ccccc1)C2 (stereo not given) | 11 | 32 | 72* | 4
COc1cccc(NC(=O)CCCn2c(=O)[nH]c3ccccc3c2=O)c1 | 4 | 6 | 32 | 19*
CCOc1cccc2cc(-c3nnc(NCc4ccco4)s3)c(=O)oc12 | 4 | 25 | 17 | -3
COc1ccc(CCNC(=O)CSc2nc3ccccc3o2)cc1 | 7 | nt | nt | nt
COc1cc(NC(=O)c2csc3c2CCCC3)ncn1 | nt | 14 | 56* | 1
